Out of some 5,600 compounds screened, about 1,200 (21%) were called active. Another 3% or so got no clear call; they are omitted. A selection follows. Unmarked numbers belong to inactive results.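 How the source made its calls: active means mean inhibition above about 95%, with at least 55% of replicates also reaching it (limit read from the data); inconclusive means meets just one of the two conditions; inactive means meets neither condition.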
Assay: inhibitors of intracellular T. cruzi replication, confirmation, NIH3T3 host cells, beta-gal parasites, cherry-pick, set 2 (AID 651740);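 further: plate controls were neutral control median for no effect and positive control median for full effect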
Settings: T. cruzi beta-gal in NIH3T3, GalScreen luminescence, 90 h; at 2.09 µM; active compounds read high
Summary of the method: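 Technique: GalScreen lysis and luminescent beta-gal signal | Test system: T. cruzi Tulahuen C4 (beta-gal) in NIH/3T3 cells | Amount: 5,000 fibroblasts/well | Reagent: 5000 parasites/well | Times: ≥90 h infection with compound, 60 min read delay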

First: CC(C)(C)[S@@](=O)N1Cc2cc(C(=O)NCc3ccc4c(c3)OCO4)nc(-c3cccc(-c4ccccc4)c3)c2[C@H]1CCO
Second: C[C@H]1CN([C@@H](C)CO)C(=O)c2cc(NC(=O)Nc3ccc4c(c3)OCO4)ccc2O[C@@H]1CN(C)Cc1ccc(Oc2ccccc2)cc1
The inhibition of the first is higher: 91.6% for the first, 66.6% for the second.

Compared with `O=C(Nc1ccc(Cl)cc1)N[C@@H]1CC[C@@H](CCNC(=O)c2ccccc2F)O[C@H]1CO`, `CC(=O)N1[C@H](CNC(=O)C2CC2)[C@@H](c2ccc(-c3cccc(F)c3)cc2)[C@@H]1CO` is lower in inhibition: 36.4% for the first, -2.15% for the second.

Going from `Cc1ccc(S(=O)(=O)N(C)C[C@@H]2Oc3ncc(-c4cc5ccccc5o4)cc3C(=O)N([C@H](C)CO)C[C@@H]2C)cc1` to `COc1ccccc1-c1ccc2c(c1)O[C@H](CN(C)S(=O)(=O)c1ccc(C)cc1)[C@@H](C)CN([C@H](C)CO)S2(=O)=O`, the inhibition rises from 43% to 91.3%.

Compared with `O=C(Nc1ccccc1)N1CCCCN2[C@H](CO)[C@@H](c3ccc(C#Cc4ccccn4)cc3)[C@H]2C1`, `O=C(c1ccncc1)N1CCCCN2[C@H](CO)[C@H](c3ccc(-c4ccccc4)cc3)[C@H]2C1` is higher in inhibition: 39.3% for the first, 68.8% for the second.

First: C[C@H](CO)N1C[C@H](C)[C@@H](CN(C)C(=O)C2CCCCC2)Oc2cc(-c3ccccc3)ccc2S1(=O)=O
Second: C[C@H]1CN([C@@H](C)CO)S(=O)(=O)c2ccc(C#CC3CCCC3)cc2O[C@H]1CN(C)C(=O)Cc1ccncc1
The inhibition of the first is lower: 68.2% for the first, 79.4% for the second.

`CCCN(C)C[C@@H]1Oc2cc(C#Cc3ccc(F)cc3)ccc2S(=O)(=O)N([C@H](C)CO)C[C@H]1C` and `CCCN(C)C[C@H]1Oc2cc(C#CC3CCCC3)ccc2S(=O)(=O)N([C@H](C)CO)C[C@@H]1C` are the same in inhibition: 68.9% for the first, 68.9% for the second.

First: C[C@H](CO)N1C[C@H](C)[C@H](CN(C)Cc2ccncc2)Oc2cc(-c3ccncc3)ccc2S1(=O)=O
Second: C[C@H](CO)N1C[C@H](C)[C@@H](CN(C)Cc2ccc(-c3ccccc3)cc2)Oc2ccc(NC(=O)CCC(F)(F)F)cc2CC1=O
The inhibition of the first is higher: 90.6% for the first, 89.8% for the second.

Compared with `Cc1ccc(S(=O)(=O)N2C[C@@H](O)COC[C@@H]3O[C@H](CC(=O)NCc4ccc(Cl)c(Cl)c4)CC[C@H]32)cc1`, `O=C(C[C@H]1CC[C@@H]2[C@H](COC[C@H](O)CN2Cc2ccc(Oc3ccccc3)cc2)O1)N1CCN(c2ccccc2)CC1` is lower in inhibition: 50.2% for the first, 21.7% for the second.

First: COCCNC[C@@H]1[C@H](c2ccccc2)[C@H](CO)N1c1nc(C)c(C)s1
Second: COCC(=O)N1[C@H](CO)[C@@H](c2ccc(C#Cc3ccccc3F)cc2)[C@@H]1C#N
The inhibition of the first is lower: 5.12% for the first, 72.9% for the second.

First: O=C(Nc1ccc2c(c1)[C@@H]1C[C@H](CC(=O)N3CCOCC3)O[C@@H](CO)[C@@H]1O2)c1ccc2c(c1)OCO2
Second: C[C@@H]1CCCCO[C@@H](CN(C)Cc2ccc3c(c2)OCO3)[C@@H](C)CN([C@@H](C)CO)C(=O)c2cc(NC(=O)Nc3ccccc3)ccc2O1
The inhibition of the first is lower: 6.38% for the first, 84.4% for the second.

Going from `C[C@@H]1CN([C@H](C)CO)C(=O)c2cc(NS(C)(=O)=O)ccc2O[C@@H](C)CCCCO[C@H]1CN(C)S(=O)(=O)c1cn(C)cn1` to `C[C@@H]1CCCCO[C@H](CN(C)C(=O)Nc2cccc3ccccc23)[C@H](C)CN([C@H](C)CO)C(=O)c2cc(NS(=O)(=O)c3cccs3)ccc2O1`, the inhibition rises from -5.24% to 52.6%.

First: COc1ccc(C#Cc2ccc([C@@H]3[C@@H](CO)N4CCCCN(C(=O)c5ccncc5)C[C@@H]34)cc2)cc1
Second: CC(C)(O)C#Cc1ccc([C@@H]2[C@H](CO)N3CCCCN(C(=O)c4cccc(F)c4)C[C@@H]23)cc1
The inhibition of the first is higher: 30% for the first, -0.041% for the second.

Compared with `C[C@@H]1CN([C@H](C)CO)C(=O)c2cccc(NC(=O)c3cnccn3)c2O[C@@H]1CN(C)Cc1ccc(C(=O)Nc2ccccc2N)cc1`, `C[C@@H]1CN([C@@H](C)CO)C(=O)Cc2cc(NC(=O)C3CCCCC3)ccc2O[C@@H]1CN(C)Cc1ccc(C(=O)Nc2ccccc2N)cc1` is higher in inhibition: 82.4% for the first, 83.7% for the second.

Going from `Cc1ccc(S(=O)(=O)Nc2ccc3c(c2)C(=O)N([C@H](C)CO)C[C@H](C)[C@H](CN(C)Cc2ccc(Cl)c(Cl)c2)O3)cc1` to `C[C@@H]1CN([C@@H](C)CO)C(=O)c2cc(NC(=O)Cc3ccccc3)ccc2O[C@@H]1CN(C)Cc1ccc(Oc2ccccc2)cc1`, the inhibition rises from 74% to 94.9%.

Going from `C[C@@H]1CN([C@@H](C)CO)C(=O)c2cc(NC(=O)Nc3ccc4c(c3)OCO4)ccc2O[C@@H]1CN(C)Cc1ccc(Oc2ccccc2)cc1` to `COc1ccc(CN(C)C[C@H]2OCCCC[C@H](C)Oc3ccc(NC(=O)Nc4ccc5c(c4)OCO5)cc3C(=O)N([C@H](C)CO)C[C@@H]2C)cc1`, the inhibition rises from -1.56% to 83%.

Compared with `Cc1ccc(-c2ccc([C@H]3[C@H](CO)N4CCCCN(Cc5cncnc5)C[C@@H]34)cc2)cc1`, `CCC(=O)N1CCCCN2[C@H](C1)[C@@H](c1ccc(-c3ccc(F)cc3)cc1)[C@@H]2CO` is lower in inhibition: 50.8% for the first, -6.94% for the second.

Compared with `C[C@@H]1CN([C@H](C)CO)C(=O)c2cc(C#Cc3ccccn3)cnc2O[C@H]1CN(C)Cc1ccccc1`, `C[C@H]1CN([C@@H](C)CO)C(=O)c2cc(C#CC3CCCCC3)cnc2O[C@H]1CN(C)S(=O)(=O)c1ccccc1` is higher in inhibition: 76.7% for the first, 77% for the second.

Going from `C[C@H]1CN([C@@H](C)CO)C(=O)c2ccccc2-c2ccccc2CO[C@@H]1CN(C)S(=O)(=O)c1ccc(C(F)(F)F)cc1` to `C[C@H](CO)N1C[C@H](C)[C@H](CN(C)C(=O)Nc2ccc3c(c2)OCO3)Oc2ncc(C#Cc3cccc(F)c3)cc2C1=O`, the inhibition falls from 71.5% to 36.1%.

Going from `O=C(NCc1ccccn1)[C@@H]1[C@@H](CO)[C@@H]2Cn3c(ccc(/C=C/c4ccccc4)c3=O)[C@H]1N2CC1CC1` to `CCC(=O)N1CCCCN2[C@H](C1)[C@@H](c1ccc(/C=C/c3ccccc3)cc1)[C@@H]2CO`, the inhibition rises from 22.2% to 62.7%.

Compared with `CC(C)NC(=O)N(C)C[C@H]1OCc2cn(nn2)CCCC(=O)N([C@@H](C)CO)C[C@H]1C`, `C[C@@H]1CN([C@H](C)CO)C(=O)c2cc(C#CC3CCCCC3)cnc2O[C@@H]1CN(C)C(=O)NC1CCCC1` is higher in inhibition: -10.9% for the first, 66.9% for the second.

First: O=C(C1CC1)N1CCCCN2[C@H](CO)[C@H](c3ccc(-c4cccc(F)c4)cc3)[C@H]2C1
Second: O=C(C1CCC1)N1CCCCN2[C@H](CO)[C@H](c3ccc(-c4cccc(F)c4)cc3)[C@@H]2C1
The inhibition of the first is higher: 67% for the first, 62% for the second.

First: C[C@H](CO)N1C[C@H](C)[C@H](CN(C)C(=O)C2CCCCC2)Oc2ncc(C#Cc3cccc(F)c3)cc2C1=O
Second: C[C@H](CO)N1C[C@H](C)[C@@H](CN(C)C(=O)Nc2cc(F)ccc2F)Oc2cc(C#CC3CC3)ccc2S1(=O)=O
The inhibition of the first is lower: 44.3% for the first, 51.9% for the second.

Compared with `O=C(C1CCC1)N1CCCCN2[C@H](CO)[C@H](c3ccc(-c4ccncc4)cc3)[C@@H]2C1`, `Cc1ccccc1-c1ccc([C@@H]2[C@H](CO)N3CCCCN(S(=O)(=O)c4ccc(F)cc4)C[C@@H]23)cc1` is higher in inhibition: 24.4% for the first, 62.4% for the second.

First: N#C[C@@H]1[C@@H](c2ccc(C#Cc3cccc(F)c3)cc2)[C@@H](CO)N1C(=O)C1CCC1
Second: CC(C)CC#Cc1ccc2c(c1)O[C@H](CN(C)C(=O)C1CC1)[C@@H](C)CN([C@@H](C)CO)S2(=O)=O
The inhibition of the first is higher: 62.2% for the first, 58.8% for the second.

Compared with `CCCNC(=O)N1[C@@H]2c3cccc(=O)n3C[C@H]1[C@H](CO)[C@H]2C(=O)NCC(F)(F)F`, `C[C@@H]1CN([C@@H](C)CO)S(=O)(=O)c2ccc(C#CCC3CCCC3)cc2O[C@H]1CN(C)C(=O)CC1CC1` is higher in inhibition: 23.3% for the first, 64.9% for the second.

Compared with `CC(=O)N(C)C[C@H]1Oc2cc(C#CCN(C)C)ccc2S(=O)(=O)N([C@@H](C)CO)C[C@@H]1C`, `CNC[C@@H]1Oc2cc(C#CCC3CCCC3)ccc2S(=O)(=O)N([C@H](C)CO)C[C@H]1C` is lower in inhibition: 91.3% for the first, 31.6% for the second.

For `C[C@@H]1CN([C@H](C)CO)S(=O)(=O)c2ccc(C#C[C@@H](C)O)cc2O[C@@H]1CN(C)Cc1ccc(-c2ccccc2)cc1`, the inhibition was 96.9% (active).
With `C[C@@H]1CN([C@@H](C)CO)C(=O)c2cc(NC(=O)Nc3cccc4ccccc34)ccc2O[C@H]1CN(C)Cc1ccc(Oc2ccccc2)cc1` the inhibition was 106% (active).
With `C[C@@H]1CN([C@@H](C)CO)C(=O)c2cc(NC(=O)Nc3cccc4ccccc34)ccc2O[C@H]1CN(C)Cc1ccc(Cl)c(Cl)c1` the inhibition was 102% (active).
In the case of `C[C@@H]1CCCCO[C@H](CN(C)Cc2ccc(Cl)c(Cl)c2)[C@H](C)CN([C@@H](C)CO)C(=O)c2cc(NC(=O)C3CCCCC3)ccc2O1`, the inhibition is reported as 110% (active).
In the case of `COc1ccc(NC(=O)Nc2ccc3c(c2)C(=O)N([C@H](C)CO)C[C@@H](C)[C@H](CN(C)Cc2ccc(Cl)c(Cl)c2)OCCCC[C@@H](C)O3)cc1`, the inhibition is reported as 114% (active).
For `C[C@@H]1CCCCO[C@@H](CN(C)Cc2ccc(Cl)c(Cl)c2)[C@H](C)CN([C@H](C)CO)C(=O)c2cc(NC(=O)Nc3ccc(F)cc3)ccc2O1`, the inhibition was 112% (active).
With `C[C@@H]1CN([C@H](C)CO)C(=O)c2cc(NC(=O)Nc3ccc(F)cc3)ccc2O[C@@H](C)CCCCO[C@H]1CN(C)Cc1ccc(Cl)c(Cl)c1` the inhibition was 114% (active).
With `COc1cccc(C#Cc2ccc([C@@H]3[C@H](C#N)N[C@H]3CO)cc2)c1` the inhibition was 97.1% (active).
With `C[C@@H]1CN([C@H](C)CO)S(=O)(=O)c2ccc(C#CCC3CCCC3)cc2O[C@H]1CN(C)C(=O)CC1CC1` the inhibition was 106% (active).
In the case of `C[C@@H]1CN([C@@H](C)CO)S(=O)(=O)c2ccc(C#CCN(C)C)cc2O[C@H]1CN(C)C(=O)C1CC1`, the inhibition is reported as 98.9% (active).
With `C[C@H]1CN([C@@H](C)CO)S(=O)(=O)c2ccc(C#CC3CCCC3)cc2O[C@@H]1CN(C)C(=O)c1cccc(F)c1` the inhibition was 100% (active).

From PubChem BioAssay AID651740 (Broad Institute, 2012)
